# Experimental data reported in the EternaBench riboswitch data.
# Tested on: MS2 coat protein
# Test: apparent Kd, MS2 coat protein; higher = weaker binding; RNA-MaP array; FMN 200 µM where present
# Procedure, shortened: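 Designs were transcribed by stalled E. coli RNA polymerase on Illumina sequencing-chip clusters. They were titrated with SNAP-549-labelled MS2 coat protein from 0.7 or 1.5 nM, doubling to 3 µM, without and then with constant ligand. Buffer: 100 mM Tris-HCl pH 7.5, 80 mM KCl, 4 mM MgCl2, BSA, DTT, yeast tRNA, Tween-20. Green signal was normalised to red-channel RNA signal and control-cluster median Fmax. Apparent Kd is the median of filtered per-cluster binding-curve fits.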
# [1] = designed as: ON switch for flavin mononucleotide, no ligand
# [2] = ligand present: flavin mononucleotide, designed as: ON switch for flavin mononucleotide
# [3] = designed as: OFF switch for flavin mononucleotide, no ligand
# [4] = ligand present: flavin mononucleotide, designed as: OFF switch for flavin mononucleotide
Sequence,apparent Kd [1],apparent Kd [2],apparent Kd [3],apparent Kd [4]
AUAUCCUAGAUAGGAUAUACUGAGGUUGAAUGGGUAGAAGGAUCGUUAGGGUGGACUACAUGAGGAUCACCCAUGUUGUUUAUU,213 nM,208 nM,–,–
AUAUCUUGUCAAGGAUAUGUUGUAUUGAUCUGAAAACAUGAGGAUCACCCAUGUAUACGGUGGGAACAGAAGGUGAAUGUAGAA,–,–,532 nM,674 nM
AUAUGAUUAAGAGGAUAUAUACAACAUGAGGAUCACCCAUGUACCCAUGUAGUAGAAGGUUUGUUUUUAUAUAAUAAUAUAAUU,74.8 nM,52.1 nM,–,–
AUAUGUAACUAGGAUAUCAGCAUACUUCAAUGUUGAGAAGGAGUUACAUGAGGAUCACCCAUGUAUCCAACAUG,–,–,40.5 nM,28.6 nM
AUAUUCAGAGGAUAUGCGCAUAGAUAAGACUUUUUUUCUUAACAUGAGGAUCACCCAUGUAGAAGGCUGUAAUA,–,–,20.1 nM,17.5 nM
AUAUUGUGAGGAUAUGAACUAAGUAUCGAAAGAUACUAAGUUCAGAAGGCACAUGAGGAUCACCCAUGUUUCUC,–,–,76.7 nM,729 nM
AUCAGCCCGUCAGGAUAUACGUCACUGCGUCAGCAGUGUGGUAAGAUCACAUGAGGAUCACCCAUGUAGAAGGGACGAGCUGAU,–,–,14.2 nM,261 nM
AUCAGCUCGACAGGAUAUACGUCACUGCGUCAGCAGUGUGGUAAGAUCACAUGAGGAUCACCCAUGUAGAAGGGACGAGCUGAU,–,–,12.1 nM,56.2 nM
AUCAGCUCGUCAGGAUAUACGUAACUGCGUCAGCAGUGUGGUAAGAUCACAUGAGGAUCACCCAUGUAGAAGGGACGAGCUGAU,–,–,–,529 nM
AUCAGCUCGUCAGGAUAUACGUCACUGCGUCAACAGUGUGGUAAGAUCACAUGAGGAUCACCCAUGUAGAAGGGACGAGCUGAU,–,–,14.6 nM,266 nM
AUCAGCUCGUCAGGAUAUACGUCACUGCGUCAGCAGUGUGGUAAGACCACAUGAGGAUCACCCAUGUAGAAGGGACGAGCUGAU,–,–,7.94 nM,24.5 nM
AUCAGCUCGUCAGGAUAUACGUCACUGCGUCAGCAGUGUGGUAAGAUCACAUGAGGAUCACCCAUGUAGAAGGGACGAGCUGAU,–,–,39.7 nM,696 nM
AUCAGCUCGUCAGGAUAUACGUCACUGCGUCAGCAGUGUGGUAAGAUCACAUGAGGAUCACCCAUGUAGAAGGGACGAGCUUAU,–,–,13.8 nM,260 nM
AUCAGCUCGUCAGGAUAUACGUCACUGCGUCAGCAGUGUGGUACGAUCACAUGAGGAUCACCCAUGUAGAAGGGACGAGCUGAU,–,–,12.7 nM,215 nM
AUCAGCUCGUCAGGAUAUACGUCACUGCGUCAGCAUUGUGGUAAGAUCACAUGAGGAUCACCCAUGUAGAAGGGACGAGCUGAU,–,–,19.5 nM,190 nM
AUCAGCUCGUCAGGAUAUACGUCACUGCUUCGGCAGUGUGGUAAGAUUACAUGAGGAUCACCCAUGUAGAAGGGACGAGCUGAU,–,–,6 nM,8.61 nM
AUCAGCUCGUCAGGAUAUACGUCGCUGCGUCAGCAGUGUGGUAAGAUCACAUGAGGAUCACCCAUGUAGAAGGGACGAGCUGAU,–,–,19.3 nM,374 nM
AUCAGCUCGUCAGGAUAUAGGUCACUGCGUCAGCAGUGUGGUAAGAUCACAUGAGGAUCACCCAUGUAGAAGGGACGAGCUGAU,–,–,17.3 nM,59.5 nM
AUCAGCUCGUGAGGAUAUACAUGAUAGAUCGAUUAAUUAAUUAAUUUAACAUGAGGAUCACCCAUGUAGAAGGUACGAGCUGAU,–,–,52.3 nM,50.5 nM
AUCAUGAGAGGAUAUACAUGAGGAUCACCCAUGUUCUUAUCUCGUCGUGCUCCAUUACGUAGAAGGCUCAUUUA,–,–,16 nM,49.2 nM
AUCAUGUAAGGAUAUCUUACAUGUGACUUCGGUCACUGUCAAGAGAAGGUACAUGAGGAUCACCCAUGUAUGAC,–,–,14.7 nM,19 nM

Sequence,apparent Kd [1],apparent Kd [2],apparent Kd [3],apparent Kd [4]
AUCAUUCGUGUAGGAUAUGCGUCAGAAACUGAUGCAGAAGGACAUGAGGAUCACCCAUGUCUUUCUCGAGCUGUAGCUCGAGGA,–,–,21.3 nM,145 nM
AUCCGACAUGAGGAUCACCCAUGUCAGGAUAUGGACUGACAUCGAAAGGAUGGAAGAACCAGAAGGGACUGGGC,–,–,28.2 nM,48.5 nM
AUCCGGCGUGUAGGAUAUGGAAAAGAAAAGGAUCCAGAAGGACAUGAGGAUCACCCAUGUACAUGUAAACAGUCAUCACCGGAA,–,–,36.2 nM,58.9 nM
AUCCUACAUGAGGAUCACCCAUGUGAGGCCUCAAUAGGAUAUGCGUGUGCCUUGGCGCAUGCAGAAGGAUUGAAGC,363 nM,52.5 nM,–,–
AUCUUGAGAGGAUAUACAUGAGGAUCACCCAUGUUGCUAACACCAUGAGCUCAUUUACGUAGAAGGCUCAUCCG,–,–,17.7 nM,17.2 nM
AUCUUGAGAGGAUAUACAUGAGGAUCACCCAUGUUGCUAACACCAUGAGCUCAUUUACGUAGAAGGCUCAUUUG,–,–,18 nM,18.6 nM
AUCUUGAGAGGAUAUACAUGAGGAUCACCCAUGUUGCUAACACCAUGCGCUCAUUUACGUAGAAGGCUCAUCCG,–,–,21.1 nM,40.4 nM
AUCUUGCGAGGAUAUACUUACUUUUUUUUAUUUGGUUGCGAACAUGAGGAUCACCCAUGUAGAAGGUGCAUAAC,–,–,26 nM,24.1 nM
AUGAAGAAUUAAGGAUAUUGAUUACAUAUGUUUAACAUGAGGAUCACCCAUGUGGGUUGCGGUAUCGAGAAGGUAAAUUAAAAG,198 nM,178 nM,–,–
AUGACGGCAGGAUAUACAUGAGGAUCACCCAUGUAAAUUUUUCGUUUACCUUGACCGUGUAGAAGGGCCCAACC,–,–,14.5 nM,16.1 nM
AUGAGGUCAGGAUAUGCAUGGCGGGACUUGCGUCGUGGCGUGGAGAAGGGACAUGAGGAUCACCCAUGUGGAGG,–,–,108 nM,88.3 nM
AUGCGGUCAGGAUAUGCAUGGCGGGACUUGCGUCGUGGCGUGGAGAAGGGACAUGAGGAUCACCCAUGUGGAGC,–,–,53.5 nM,50.4 nM
AUGCUAGUGUGAGGAUAUUAACAUGAGGAUCACCCAUGUUGGAAGUACAUGACAUGAGGUACAUUUAAGAAGGUACAUUAGCAU,–,–,69 nM,77.1 nM
AUGCUAUACGAAGGAUAUGGUUACAUGAGGAUCACCCAUGUUAUGAUUGGGUACAUGAAAAGGUUCCAGAAGGUCGUAUAGCUA,–,–,1210 nM,736 nM
AUGCUCAUAGGAUAUAGAUUGAUUCACAUGAGGAUCACCCAUGUAAACUCUACUUUUUAACUAGAAGGAUGUUUUU,–,–,24.7 nM,23.5 nM
AUGCUUCACACAGGAUAUACAUGAGGAUCACCCAUGUGUCCUAGGUAGCUGACACGAGCUACCCGGUAGAAGGGUGUGAAGCAU,–,–,17 nM,58.4 nM
AUGCUUUUUGUAGGAUAUACAUACGGUACGUAUGUAGAAGGACAUGAGGAUCACCCAUGUAAAUUAUUAUUAAAUAUCAUACUU,–,–,12.7 nM,12.2 nM
AUGGAUAUCACAGGAUAUGCCCGGGAUACCCGGGCAGAAGGGUGAUCCAUCCUAUGUAAAUACAUGAGGAUCACCCAUGUGUCC,75 nM,71.2 nM,–,–
AUGGUGACGUAGAAGGGUGACAUGAGGAUCACCCAUGUGCCGAUAUUUCUCGAGAUAUGUCGGCCACAGGAUAUACGUACCAUC,39.3 nM,83.3 nM,–,–
AUGGUGCAGGUACAGGAUAUGUUGCUCGUAACAUGAGGAUCACCCAUGUACCUAUGAGAUUAAAUGCAGAAGGGUGCACACCACG,784 nM,62.7 nM,–,–
AUGUACCGGUGAGGAUAUUUUUAAUAGAACUUUAUGAUAUACAUGAGGAUCACCCAUGUUACUUUAAAGAAGGCAUCGGAUUAA,–,–,17.7 nM,14.2 nM
